The source of these data is ChEMBL document CHEMBL3351780, “Novel hybrids of metronidazole and quinolones: synthesis, bioactive evaluation, cytotoxicity, preliminary antimicrobial mechanism and effect of metal ions on their transportation by human serum albumin” (Eur J Med Chem, 2014).

What all share (format): functional
One assay has as its system Streptococcus pneumoniae. The assay is described as follows: Antibacterial activity against Streptococcus pneumoniae by two-fold serial dilution method. The gist of the method:
(§1)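 Standard two-fold serial dilution in 96-well microtest plates following NCCLS. Top dilutions printed as 32, 16, 8, 4, 2, 1, 0.5 ug/mL. Wells inoculated and held at 37 °C for 24 h. Growth judged visually and by spectrophotometer, in triplicate. MIC is the lowest concentration giving complete growth inhibition.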

A further assay deals with Micrococcus luteus. Briefly: Antibacterial activity against Micrococcus luteus by two-fold serial dilution method. The gist of the method: as §1
In assay [1] the test system is Staphylococcus aureus. Briefly: Antibacterial activity against methicillin-resistant Staphylococcus aureus N315 by two-fold serial dilution method. The gist of the method: (§2)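 MIC read as the lowest concentration giving complete growth inhibition. Two-fold serial dilutions were made in 96-well plates following NCCLS, giving a series down to 0.5 µg/mL (…32, 16, 8, 4, 2, 1, 0.5). Plates were inoculated and incubated at 37 °C for 24 h. A DMSO-with-inoculum control without drug was included. Growth was monitored visually and spectrophotometrically, in triplicate.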

The subject of assay [2] is Staphylococcus aureus. The assay is described as follows: Antibacterial activity against Staphylococcus aureus ATCC 25923 by two-fold serial dilution method. The gist of the method:
as §1

The next assay concerns Bacillus spizizenii. Briefly: Antibacterial activity against Bacillus subtilis ATCC 6633 by two-fold serial dilution method. The gist of the method: as §1
Another assay deals with Pseudomonas aeruginosa. The assay is described as follows: Antibacterial activity against Pseudomonas aeruginosa by two-fold serial dilution method. The gist of the method:
as §1

The subject of another assay is Escherichia coli. The assay is described as follows: Antibacterial activity against Escherichia coli DH52 by two-fold serial dilution method. The gist of the method: as §1
The test system of another assay is Shigella dysenteriae. Briefly: Antibacterial activity against Shigella dysenteriae by two-fold serial dilution method. The gist of the method:
as §2

Assay [3] can be described thus: Antibacterial activity against Eberthella typhosa by two-fold serial dilution method. Put shortly: as §2
The subject of a further assay is Cyberlindnera jadinii. Briefly: Antifungal activity against Candida utilis after 24 hrs by microbroth dilution method. Conditions: Williopsis jadinii. Put shortly:
(§3)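 Spore suspension prepared in sterile distilled water from one-day-old cultures on Sabouraud agar, final 1-5 x 10^3 spores/mL. Compounds were serially diluted in RPMI 1640 to give eleven dilutions. Incubation at 35 °C for 24 h. Growth read visually and spectrophotometrically, in triplicate. MIC is the lowest concentration with complete inhibition.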
(Broth dilution looks for growth in wells or tubes with falling amounts of substance.)

A further assay deals with Saccharomyces cerevisiae. The assay is described as follows: Antifungal activity against Saccharomyces cerevisiae after 24 hrs by microbroth dilution method. The gist of the method: as §3
In another assay the test system is Candida albicans. Briefly: Antifungal activity against Candida albicans ATCC 76615 after 24 hrs by microbroth dilution method. Conditions: ATCC 76615, 24 h. Put shortly: as §3
A further assay relates to Pichia norvegensis. The assay is described as follows: Antifungal activity against Candida mycoderma after 24 hrs by microbroth dilution method.

Structures are written as SMILES. In brackets after ≈: the same amount, converted by molar mass.

For orientation: MIC means the least concentration at which growth counts as inhibited.

`O=C(O)c1cn(CC(O)Cn2cnc([N+](=O)[O-])c2)c2c(F)cccc2c1=O` (stereo not drawn): the MIC is 32 mg/L (≈ 85 µM) against Streptococcus pneumoniae; 4 mg/L (≈ 10.6 µM) in the assay on Micrococcus luteus; 4 mg/L (≈ 10.6 µM) in the assay with Staphylococcus aureus [1]; 16 mg/L (≈ 42.5 µM) against Staphylococcus aureus [2]; 4 mg/L (≈ 10.6 µM) against Bacillus spizizenii; 8 mg/L (≈ 21.3 µM) against Pseudomonas aeruginosa. In addition, the MIC in the assay with Escherichia coli amounted to 4 mg/L (≈ 10.6 µM); with Shigella dysenteriae, 8 mg/L (≈ 21.3 µM); in assay [3], 32 mg/L (≈ 85 µM); in the assay on Cyberlindnera jadinii it was 512 mg/L (≈ 1360 µM); against Saccharomyces cerevisiae, 64 mg/L (≈ 170 µM); with Candida albicans it was 128 mg/L (≈ 340 µM). In the assay on Pichia norvegensis, this compound registered an MIC of 128 mg/L (≈ 340 µM).

On to `O=C(O)c1cn(CC(O)Cn2cnc([N+](=O)[O-])c2)c2cc(C(F)(F)F)ccc2c1=O` (stereo not drawn), for which the MIC in the assay with Streptococcus pneumoniae is 16 mg/L (≈ 37.5 µM); in the assay with Micrococcus luteus it was 8 mg/L (≈ 18.8 µM); in the assay with Staphylococcus aureus [1], 4 mg/L (≈ 9.38 µM); in the assay with Staphylococcus aureus [2], 4 mg/L (≈ 9.38 µM); with Bacillus spizizenii it was 4 mg/L (≈ 9.38 µM); against Pseudomonas aeruginosa, 8 mg/L (≈ 18.8 µM). Also, the MIC against Escherichia coli is 2 mg/L (≈ 4.69 µM); in the assay with Shigella dysenteriae it was 4 mg/L (≈ 9.38 µM); in assay [3], 4 mg/L (≈ 9.38 µM); in the assay on Cyberlindnera jadinii it was 128 mg/L (≈ 300 µM); against Saccharomyces cerevisiae, 32 mg/L (≈ 75.1 µM); against Candida albicans it was 128 mg/L (≈ 300 µM). Further, the MIC in the assay with Pichia norvegensis is 128 mg/L (≈ 300 µM).

In the case of `O=C(O)c1cn(CC(O)Cn2cnc([N+](=O)[O-])c2)c2c(F)cc(F)cc2c1=O` (stereo not drawn), the MIC in the assay on Streptococcus pneumoniae turned out to be 16 mg/L (≈ 40.6 µM); in the assay with Micrococcus luteus it was 8 mg/L (≈ 20.3 µM); in the assay on Staphylococcus aureus [1], 16 mg/L (≈ 40.6 µM); with Staphylococcus aureus [2] it was 16 mg/L (≈ 40.6 µM); with Bacillus spizizenii, 8 mg/L (≈ 20.3 µM); in the assay with Pseudomonas aeruginosa, 32 mg/L (≈ 81.2 µM). The MIC with Escherichia coli was found to be 32 mg/L (≈ 81.2 µM); against Shigella dysenteriae it was 32 mg/L (≈ 81.2 µM); in assay [3], 32 mg/L (≈ 81.2 µM); against Cyberlindnera jadinii, 256 mg/L (≈ 649 µM); in the assay with Saccharomyces cerevisiae it was 256 mg/L (≈ 649 µM); against Candida albicans it was 16 mg/L (≈ 40.6 µM). In addition, it took 64 mg/L (≈ 162 µM) to inhibit growth in the assay with Pichia norvegensis (MIC).

Turning to `O=C(O)c1cn(CC(O)Cn2cnc([N+](=O)[O-])c2)c2c(Cl)cc(Cl)cc2c1=O` (stereo not drawn), the MIC in the assay on Streptococcus pneumoniae was determined as 8 mg/L (≈ 18.7 µM); in the assay with Micrococcus luteus, 8 mg/L (≈ 18.7 µM); with Staphylococcus aureus [1], 16 mg/L (≈ 37.5 µM); against Staphylococcus aureus [2] it was 8 mg/L (≈ 18.7 µM); with Bacillus spizizenii it was 4 mg/L (≈ 9.36 µM); in the assay on Pseudomonas aeruginosa it was 8 mg/L (≈ 18.7 µM). Moreover, the MIC against Escherichia coli is 8 mg/L (≈ 18.7 µM); in the assay on Shigella dysenteriae it was 8 mg/L (≈ 18.7 µM); in assay [3], 16 mg/L (≈ 37.5 µM); in the assay with Cyberlindnera jadinii it was 256 mg/L (≈ 599 µM); against Saccharomyces cerevisiae it was 128 mg/L (≈ 300 µM); in the assay with Candida albicans, 256 mg/L (≈ 599 µM). Besides, the MIC with Pichia norvegensis stood at 64 mg/L (≈ 150 µM).

As to `CCOC(=O)c1cn(CC(O)Cn2c([N+](=O)[O-])cnc2C)c2ccc(OC)cc2c1=O` (racemic), the MIC with Micrococcus luteus stood at 256 mg/L (≈ 595 µM); in the assay with Staphylococcus aureus [1], 8 mg/L (≈ 18.6 µM); in the assay on Staphylococcus aureus [2] it was 16 mg/L (≈ 37.2 µM); with Bacillus spizizenii it was 8 mg/L (≈ 18.6 µM); in the assay on Pseudomonas aeruginosa it was 64 mg/L (≈ 149 µM); in the assay on Escherichia coli, 8 mg/L (≈ 18.6 µM). For the same compound, the MIC turned out to be 32 mg/L (≈ 74.3 µM) with Shigella dysenteriae; 16 mg/L (≈ 37.2 µM) in assay [3]; 256 mg/L (≈ 595 µM) against Cyberlindnera jadinii; 2 mg/L (≈ 4.65 µM) against Saccharomyces cerevisiae; 8 mg/L (≈ 18.6 µM) against Candida albicans; 256 mg/L (≈ 595 µM) with Pichia norvegensis.

In the case of `CCOC(=O)c1cn(CC(O)Cn2cnc([N+](=O)[O-])c2)c2ccc(C)cc2c1=O` (racemic), the MIC in the assay with Micrococcus luteus stood at 8 mg/L (≈ 20 µM); in the assay on Staphylococcus aureus [1], 16 mg/L (≈ 40 µM); in the assay with Staphylococcus aureus [2], 16 mg/L (≈ 40 µM); with Bacillus spizizenii, 8 mg/L (≈ 20 µM); against Pseudomonas aeruginosa, 4 mg/L (≈ 9.99 µM); against Escherichia coli it was 8 mg/L (≈ 20 µM). In addition, the MIC in the assay with Shigella dysenteriae came out at 8 mg/L (≈ 20 µM); in assay [3], 4 mg/L (≈ 9.99 µM); against Cyberlindnera jadinii, 8 mg/L (≈ 20 µM); in the assay on Saccharomyces cerevisiae, 8 mg/L (≈ 20 µM); against Candida albicans, 2 mg/L (≈ 5 µM); in the assay with Pichia norvegensis it was 128 mg/L (≈ 320 µM).

`CCOC(=O)c1cn(CC(O)Cn2c([N+](=O)[O-])cnc2C)c2cc(Cl)c(F)cc2c1=O` (racemic): the MIC against Micrococcus luteus is 128 mg/L (≈ 283 µM); with Staphylococcus aureus [1], 4 mg/L (≈ 8.83 µM); in the assay with Staphylococcus aureus [2], 64 mg/L (≈ 141 µM); in the assay with Bacillus spizizenii it was 8 mg/L (≈ 17.7 µM); against Pseudomonas aeruginosa, 32 mg/L (≈ 70.7 µM); against Escherichia coli, 64 mg/L (≈ 141 µM). Also, the MIC in the assay on Shigella dysenteriae turned out to be 16 mg/L (≈ 35.3 µM); in [3], 8 mg/L (≈ 17.7 µM); against Cyberlindnera jadinii it was 256 mg/L (≈ 565 µM); in the assay on Saccharomyces cerevisiae, 16 mg/L (≈ 35.3 µM); against Candida albicans it was 128 mg/L (≈ 283 µM); in the assay on Pichia norvegensis it was 128 mg/L (≈ 283 µM).
